# Measured values as given in ChEMBL document CHEMBL2010675, “Discovery of GS-9451: an acid inhibitor of the hepatitis C virus NS3/4A protease” (Bioorg Med Chem Lett, 2012).
# What was measured:
# [1] = Oral bioavailability in dog at 4 mg/kg; assay type: ADME, organism-based, Canis lupus familiaris; settings: in vivo
# In short: (§1)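 Dosed at 1.0 mg/kg iv and 4.0 mg/kg po; plasma drug levels followed to derive iv t1/2, oral AUC, clearance, Vdss and oral bioavailability (F).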
# Canis familiaris = experiment: AUC in dog at 4 mg/kg, po; assay type: ADME, organism-based, Canis lupus familiaris, Plasma; design: dose 4 mg/kg, route oral; settings: in vivo; in short: as §1
# [2] = Thermodynamic solubility of the compound at pH 7.3; assay type: physicochemical; settings: buffer, read-out: Therm_solubility
# Hepatitis C virus [3] = experiment: Inhibition of Hepatitis C virus genotype 1b NS3/4A protease; design: species or system Hepatitis C virus subtype 1b
# Hepatitis C virus [4] = experiment: Antiviral activity against Hepatitis C virus genotype 1b infected in human Huh cells by luciferase reporter gene based replicon assay; assay type: functional, organism-based, Hepacivirus hominis
# In short: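 EC50 from a cell-based assay in Huh-luc cells carrying a subgenomic HCV genotype 1b replicon, with luciferase reporter read-out.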
# [5] = Permeability from apical to basolateral side in human Caco2 cells; assay type: ADME, cell-based; settings: Caco-2, read-out: permeability
# [6] = Thermodynamic solubility of the compound at pH 2.2; assay type: physicochemical; settings: buffer, read-out: Therm_solubility
# [7] = Volume of distribution at steady state in dog at 1 mg/kg, iv and 4 mg/kg, po; assay type: ADME, organism-based, Canis lupus familiaris; settings: in vivo, read-out: Vdss; in short: as §1
# [8] = Half life in dog at 1 mg/kg, iv; assay type: ADME, organism-based, Canis lupus familiaris; design: dose 1 mg/kg, route intravenous; settings: in vivo; in short: as §1
# [9] = Clearance in dog at 1 mg/kg, iv and 4 mg/kg, po; assay type: ADME, organism-based, Canis lupus familiaris; settings: in vivo; in short: as §1
# [10] = Permeability from basolateral to apical side in human Caco2 cells; assay type: ADME, cell-based; settings: Caco-2, read-out: permeability
# [11] = Cmax in dog at 4 mg/kg, po; assay type: ADME, organism-based, Canis lupus familiaris; design: dose 4 mg/kg, route oral; settings: in vivo
# [12] = Half life in cynomolgus monkey microsomes; assay type: ADME, Macaca fascicularis, Microsome
# [13] = Half life in dog microsomes; assay type: ADME, Canis lupus familiaris, Microsome
# Hepatitis C virus [14] = experiment: Antiviral activity against Hepatitis C virus genotype 1a infected in human assessed as log decrease in viral RNA level at 400 mg, po for 3 days; assay type: functional, Hepacivirus hominis, subtype 1a
# [15] = Inhibition of p-glycoprotein
# Rattus norvegicus = experiment: AUC in rat at 4 mg/kg, po; assay type: ADME, organism-based, Plasma; design: dose 4 mg/kg, route oral; settings: in vivo
# [16] = Selectivity for hepatitis C virus NS3/4A protease over human cathepsin L
# [17] = molecular target: T1, Broad substrate specificity ATP-binding cassette transporter ABCG2 (Homo sapiens, UniProt Q9UNQ0); experiment: Inhibition of BCRP; assay type: ADME
# T1 sequence (Q9UNQ0 whole entry): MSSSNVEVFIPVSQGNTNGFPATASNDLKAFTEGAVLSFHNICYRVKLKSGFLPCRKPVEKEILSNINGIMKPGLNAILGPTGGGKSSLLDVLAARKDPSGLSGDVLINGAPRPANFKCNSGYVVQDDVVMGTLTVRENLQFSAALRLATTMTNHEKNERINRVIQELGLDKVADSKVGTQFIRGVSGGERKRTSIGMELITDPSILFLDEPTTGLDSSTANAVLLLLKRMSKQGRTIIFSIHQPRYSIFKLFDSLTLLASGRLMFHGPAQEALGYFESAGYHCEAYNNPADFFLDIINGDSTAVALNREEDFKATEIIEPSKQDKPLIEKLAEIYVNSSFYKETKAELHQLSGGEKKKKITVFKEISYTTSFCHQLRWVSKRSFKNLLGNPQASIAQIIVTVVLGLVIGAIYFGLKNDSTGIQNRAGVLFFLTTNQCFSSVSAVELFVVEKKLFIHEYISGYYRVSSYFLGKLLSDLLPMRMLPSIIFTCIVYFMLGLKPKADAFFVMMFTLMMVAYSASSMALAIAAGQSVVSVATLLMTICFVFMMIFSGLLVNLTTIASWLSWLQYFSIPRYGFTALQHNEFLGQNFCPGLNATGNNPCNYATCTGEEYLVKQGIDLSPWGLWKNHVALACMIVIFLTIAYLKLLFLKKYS
# [18] = Clearance in cynomolgus monkey at 1 mg/kg, iv and 4 mg/kg, po; assay type: ADME, organism-based, Macaca fascicularis; settings: in vivo; in short: as §1
# [19] = Fraction unbound in human plasma; assay type: ADME, cell-free
# [20] = Half life in cynomolgus monkey at 1 mg/kg, iv; assay type: ADME, organism-based, Macaca fascicularis; design: dose 1 mg/kg, route intravenous; settings: in vivo; in short: as §1
# Cynomolgus monkey = experiment: AUC in cynomolgus monkey at 4 mg/kg, po; assay type: ADME, organism-based, Macaca fascicularis, Plasma; design: dose 4 mg/kg, route oral; settings: in vivo; in short: as §1
# [21] = Selectivity for hepatitis C virus NS3/4A protease over human cathepsin D
# [22] = Fraction unbound in rat plasma; assay type: ADME, cell-free
# [23] = Fraction unbound in dog plasma; assay type: ADME, cell-free, Canis lupus familiaris
# [24] = Clearance in rat at 1 mg/kg, iv and 4 mg/kg, po; assay type: ADME, organism-based; settings: in vivo
# [25] = Selectivity for hepatitis C virus NS3/4A protease over human leukocyte elastase
# [26] = Drug excretion in rat bile at 1 mg/kg, iv; assay type: ADME, organism-based; design: dose 1 mg/kg, route intravenous; settings: read-out: Drug excretion
# In short: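 Bile-duct cannulated rats given drug intravenously; bile collected and the fraction of total dose recovered as parent compound and as glucuronide conjugates measured.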
# Hepatitis C virus [27] = experiment: Antiviral activity against Hepatitis C virus genotype 1a infected in human assessed as log decrease in viral RNA level at 200 mg, po for 3 days; assay type: functional, Hepacivirus hominis, subtype 1a
# [28] = Fraction unbound in cynomolgus monkey plasma; assay type: ADME, cell-free, Macaca fascicularis
# [29] = Cmax in rat at 4 mg/kg, po; assay type: ADME, organism-based; design: dose 4 mg/kg, route oral; settings: in vivo
# [30] = Half life in rat microsomes; assay type: ADME, Microsome
# [31] = Selectivity for hepatitis C virus NS3/4A protease over human proteinase 3
# [32] = Oral bioavailability in rat at 4 mg/kg; assay type: ADME, organism-based; settings: in vivo
# [33] = Volume of distribution at steady state in rat at 1 mg/kg, iv and 4 mg/kg, po; assay type: ADME, organism-based; settings: in vivo, read-out: Vdss
# Hepatitis C virus [34] = experiment: Antiviral activity against Hepatitis C virus genotype 1a infected in human assessed as log decrease in viral RNA level at 60 mg, po for 3 days; assay type: functional, Hepacivirus hominis, subtype 1a
# [35] = Half life in human microsomes; assay type: ADME, Microsome
# [36] = Cmax in cynomolgus monkey at 4 mg/kg, po; assay type: ADME, organism-based, Macaca fascicularis; design: dose 4 mg/kg, route oral; settings: in vivo
# [37] = molecular target: Voltage-gated inwardly rectifying potassium channel KCNH2 (Homo sapiens, UniProt Q12809); experiment: Inhibition of human Erg up to 25 uM
# [38] = Inhibition of cytochrome P450 up to 25 uM; assay type: ADME
# [39] = Half life in rat at 1 mg/kg, iv; assay type: ADME, organism-based; design: dose 1 mg/kg, route intravenous; settings: in vivo
# [40] = Oral bioavailability in cynomolgus monkey at 4 mg/kg; assay type: ADME, organism-based, Macaca fascicularis; settings: in vivo; in short: as §1
# [41] = Volume of distribution at steady state in cynomolgus monkey at 1 mg/kg, iv and 4 mg/kg, po; assay type: ADME, organism-based, Macaca fascicularis; settings: in vivo, read-out: Vdss; in short: as §1
# [42] = Elimination half life in human at 10 to 1000 mg; settings: in vivo, read-out: beta t1/2 (converted)
# [43] = molecular target: Multidrug resistance-associated protein 1 (Homo sapiens, UniProt P33527); experiment: Inhibition of MRP1
# [44] = Plasma concentration in human at 300 mg after 24 hrs
# [45] = molecular target: ATP-binding cassette sub-family C member 2 (Homo sapiens, UniProt Q92887); experiment: Inhibition of MRP2
# ATP-binding cassette sub-family C member 2, sequence (Q92887 whole entry): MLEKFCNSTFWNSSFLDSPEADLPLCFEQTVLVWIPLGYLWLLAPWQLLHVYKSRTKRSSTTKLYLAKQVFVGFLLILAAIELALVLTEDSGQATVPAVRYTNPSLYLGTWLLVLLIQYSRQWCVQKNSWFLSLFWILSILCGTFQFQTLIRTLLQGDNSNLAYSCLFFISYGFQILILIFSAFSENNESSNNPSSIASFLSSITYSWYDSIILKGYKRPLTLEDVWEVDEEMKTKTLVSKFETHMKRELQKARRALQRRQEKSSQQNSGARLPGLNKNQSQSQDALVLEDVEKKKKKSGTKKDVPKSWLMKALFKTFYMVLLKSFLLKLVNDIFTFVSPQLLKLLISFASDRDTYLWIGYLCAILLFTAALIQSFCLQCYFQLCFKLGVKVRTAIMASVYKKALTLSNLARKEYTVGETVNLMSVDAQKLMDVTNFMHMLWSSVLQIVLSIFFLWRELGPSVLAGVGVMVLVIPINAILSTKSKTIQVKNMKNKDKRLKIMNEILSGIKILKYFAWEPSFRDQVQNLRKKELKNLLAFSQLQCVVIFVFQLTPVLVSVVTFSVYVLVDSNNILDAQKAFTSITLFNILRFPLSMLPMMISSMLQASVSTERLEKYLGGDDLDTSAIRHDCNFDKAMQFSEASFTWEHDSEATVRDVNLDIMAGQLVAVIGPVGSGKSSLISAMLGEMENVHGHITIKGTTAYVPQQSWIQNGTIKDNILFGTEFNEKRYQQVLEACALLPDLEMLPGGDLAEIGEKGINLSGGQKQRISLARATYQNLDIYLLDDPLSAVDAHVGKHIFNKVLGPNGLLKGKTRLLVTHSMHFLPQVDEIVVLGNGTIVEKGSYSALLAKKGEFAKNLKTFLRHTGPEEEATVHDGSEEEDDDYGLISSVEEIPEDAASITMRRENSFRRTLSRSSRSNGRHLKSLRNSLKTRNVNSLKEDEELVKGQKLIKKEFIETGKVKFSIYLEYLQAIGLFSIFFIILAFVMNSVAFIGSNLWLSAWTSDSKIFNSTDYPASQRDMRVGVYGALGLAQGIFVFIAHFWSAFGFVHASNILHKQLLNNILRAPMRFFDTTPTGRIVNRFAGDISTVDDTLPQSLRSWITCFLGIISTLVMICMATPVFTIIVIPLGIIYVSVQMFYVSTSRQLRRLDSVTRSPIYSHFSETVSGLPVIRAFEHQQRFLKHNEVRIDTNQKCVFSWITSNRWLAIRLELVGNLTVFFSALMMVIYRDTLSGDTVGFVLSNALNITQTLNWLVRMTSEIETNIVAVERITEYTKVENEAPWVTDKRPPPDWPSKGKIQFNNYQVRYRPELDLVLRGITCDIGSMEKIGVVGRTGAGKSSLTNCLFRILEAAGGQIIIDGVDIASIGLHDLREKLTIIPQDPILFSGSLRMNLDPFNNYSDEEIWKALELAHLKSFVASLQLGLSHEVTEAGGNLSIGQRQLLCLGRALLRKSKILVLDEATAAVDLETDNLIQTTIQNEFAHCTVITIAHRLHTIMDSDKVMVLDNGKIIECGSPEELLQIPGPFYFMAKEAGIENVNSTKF
# Multidrug resistance-associated protein 1, sequence (P33527 whole entry): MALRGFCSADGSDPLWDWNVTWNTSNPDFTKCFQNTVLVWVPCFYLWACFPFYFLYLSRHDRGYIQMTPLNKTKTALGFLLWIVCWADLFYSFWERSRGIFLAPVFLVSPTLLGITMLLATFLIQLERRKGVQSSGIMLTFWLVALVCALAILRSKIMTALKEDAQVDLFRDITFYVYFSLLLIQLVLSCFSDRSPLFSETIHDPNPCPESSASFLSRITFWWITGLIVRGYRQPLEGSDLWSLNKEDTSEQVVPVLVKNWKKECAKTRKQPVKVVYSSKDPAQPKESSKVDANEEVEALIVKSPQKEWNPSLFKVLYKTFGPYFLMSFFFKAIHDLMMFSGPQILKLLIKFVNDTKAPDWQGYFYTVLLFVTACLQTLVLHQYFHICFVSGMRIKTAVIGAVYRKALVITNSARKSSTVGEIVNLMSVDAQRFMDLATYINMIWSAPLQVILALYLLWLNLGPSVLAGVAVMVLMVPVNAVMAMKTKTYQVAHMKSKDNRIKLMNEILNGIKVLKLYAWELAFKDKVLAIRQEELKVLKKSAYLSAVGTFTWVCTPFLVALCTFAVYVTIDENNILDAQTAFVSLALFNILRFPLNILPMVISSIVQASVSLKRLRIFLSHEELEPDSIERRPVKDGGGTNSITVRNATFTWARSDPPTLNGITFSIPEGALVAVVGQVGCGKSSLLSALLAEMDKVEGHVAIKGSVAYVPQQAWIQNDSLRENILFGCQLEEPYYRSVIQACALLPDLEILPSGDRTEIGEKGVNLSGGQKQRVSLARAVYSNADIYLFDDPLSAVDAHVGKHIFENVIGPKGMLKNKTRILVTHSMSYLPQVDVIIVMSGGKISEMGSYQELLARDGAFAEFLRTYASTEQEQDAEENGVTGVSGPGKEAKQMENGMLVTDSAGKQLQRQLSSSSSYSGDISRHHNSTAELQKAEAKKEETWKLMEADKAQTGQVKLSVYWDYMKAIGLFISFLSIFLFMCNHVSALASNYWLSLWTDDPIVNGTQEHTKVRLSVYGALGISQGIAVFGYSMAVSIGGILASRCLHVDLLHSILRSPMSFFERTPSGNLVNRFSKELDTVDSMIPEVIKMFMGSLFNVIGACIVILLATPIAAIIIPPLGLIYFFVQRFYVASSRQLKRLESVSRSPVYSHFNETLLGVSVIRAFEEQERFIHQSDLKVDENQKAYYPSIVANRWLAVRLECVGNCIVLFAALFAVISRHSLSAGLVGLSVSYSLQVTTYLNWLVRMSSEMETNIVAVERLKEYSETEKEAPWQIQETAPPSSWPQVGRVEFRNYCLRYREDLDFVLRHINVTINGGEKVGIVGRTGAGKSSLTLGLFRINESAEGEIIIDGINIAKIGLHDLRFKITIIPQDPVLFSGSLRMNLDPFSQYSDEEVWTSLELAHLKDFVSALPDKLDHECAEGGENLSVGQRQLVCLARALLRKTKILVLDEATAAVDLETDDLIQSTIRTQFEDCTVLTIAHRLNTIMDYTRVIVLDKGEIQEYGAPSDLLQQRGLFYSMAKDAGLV
# Voltage-gated inwardly rectifying potassium channel KCNH2, sequence (Q12809 whole entry): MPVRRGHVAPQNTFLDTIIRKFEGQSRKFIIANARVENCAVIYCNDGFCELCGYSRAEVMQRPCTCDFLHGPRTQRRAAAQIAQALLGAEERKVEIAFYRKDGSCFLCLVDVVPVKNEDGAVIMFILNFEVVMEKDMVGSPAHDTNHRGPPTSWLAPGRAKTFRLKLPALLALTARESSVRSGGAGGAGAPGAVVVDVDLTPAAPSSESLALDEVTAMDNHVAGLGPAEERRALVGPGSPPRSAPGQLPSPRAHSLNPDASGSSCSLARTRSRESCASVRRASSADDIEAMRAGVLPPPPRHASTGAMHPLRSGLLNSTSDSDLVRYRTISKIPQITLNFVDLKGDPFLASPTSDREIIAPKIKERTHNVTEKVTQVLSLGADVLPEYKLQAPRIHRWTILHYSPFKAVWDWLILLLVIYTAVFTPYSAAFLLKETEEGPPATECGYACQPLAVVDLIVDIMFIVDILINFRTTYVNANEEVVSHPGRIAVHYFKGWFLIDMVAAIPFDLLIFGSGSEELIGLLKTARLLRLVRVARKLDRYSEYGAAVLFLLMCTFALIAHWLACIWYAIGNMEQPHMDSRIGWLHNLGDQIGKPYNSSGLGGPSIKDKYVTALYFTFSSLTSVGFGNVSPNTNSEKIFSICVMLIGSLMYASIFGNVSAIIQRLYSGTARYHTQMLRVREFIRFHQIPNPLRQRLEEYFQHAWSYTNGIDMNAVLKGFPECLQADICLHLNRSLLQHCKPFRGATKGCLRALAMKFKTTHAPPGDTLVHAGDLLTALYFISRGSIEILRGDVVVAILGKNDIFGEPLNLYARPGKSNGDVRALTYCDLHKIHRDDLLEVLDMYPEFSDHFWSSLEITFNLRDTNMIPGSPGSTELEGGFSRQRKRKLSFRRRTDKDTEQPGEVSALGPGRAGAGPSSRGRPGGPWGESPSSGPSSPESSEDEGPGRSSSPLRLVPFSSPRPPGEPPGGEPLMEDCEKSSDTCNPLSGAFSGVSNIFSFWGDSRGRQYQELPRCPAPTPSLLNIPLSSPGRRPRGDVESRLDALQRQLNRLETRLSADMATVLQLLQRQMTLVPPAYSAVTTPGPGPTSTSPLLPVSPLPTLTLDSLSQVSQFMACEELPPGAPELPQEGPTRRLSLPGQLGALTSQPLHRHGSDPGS
smiles,measurement,setting,value
CC[C@@H]1C[C@]1(NC(=O)[C@@H]1C[C@@H](Oc2cc(-c3csc(NC(C)C)n3)nc3c(Cl)c(OCCN4CCOCC4(C)C)ccc23)CN1C(=O)[C@@H](NC(=O)O[C@@H]1C[C@@H]2C[C@@H]2C1)C(C)(C)C)C(=O)O,bioavailability,[1],24%
same,AUC,Canis familiaris,38.3 µM·h
same,solubility thermodynamic,[2],22 µM
same,IC50,Hepatitis C virus [3],4.2 nM
same,EC50,Hepatitis C virus [4],3.2 nM
same,Papp A→B,[5],6.6 ×10⁻⁶ cm/s
same,solubility thermodynamic,[6],1900 µM
same,Vd,[7],0.21 L/kg
same,half-life,[8],5.8 h
same,clearance,[9],0.5 mL/min/kg
same,Papp B→A,[10],10 ×10⁻⁶ cm/s
CC[C@@H]1C[C@]1(NC(=O)[C@@H]1C[C@@H](Oc2cc(-c3csc(NC(C)C)n3)nc3c(Cl)c(OCCN4CC[C@@H](OC)C4)ccc23)CN1C(=O)[C@@H](NC(=O)O[C@@H]1C[C@@H]2C[C@@H]2C1)C(C)(C)C)C(=O)O,bioavailability,[1],45%
same,AUC,Canis familiaris,8.33 µM·h
same,solubility thermodynamic,[2],59 µM
same,IC50,Hepatitis C virus [3],2.9 nM
same,EC50,Hepatitis C virus [4],3.8 nM
same,Papp A→B,[5],6.1 ×10⁻⁶ cm/s
same,solubility thermodynamic,[6],> 100 µM
same,Vd,[7],0.66 L/kg
same,half-life,[8],2.1 h
same,clearance,[9],3.67 mL/min/kg
same,Papp B→A,[10],30 ×10⁻⁶ cm/s
CC[C@@H]1C[C@]1(NC(=O)[C@@H]1C[C@@H](Oc2cc(-c3csc(NC(C)C)n3)nc3c(Cl)c(OCCN4CCCCC4)ccc23)CN1C(=O)[C@@H](NC(=O)O[C@@H]1C[C@@H]2C[C@@H]2C1)C(C)(C)C)C(=O)O,bioavailability,[1],32%
same,AUC,Canis familiaris,19.7 µM·h
same,solubility thermodynamic,[2],80 µM
same,IC50,Hepatitis C virus [3],25 nM
same,EC50,Hepatitis C virus [4],7.5 nM
same,Papp A→B,[5],6.7 ×10⁻⁶ cm/s
same,solubility thermodynamic,[6],> 100 µM
same,Vd,[7],0.39 L/kg
same,half-life,[8],3 h
same,clearance,[9],2.17 mL/min/kg
same,Papp B→A,[10],20 ×10⁻⁶ cm/s
CC[C@@H]1C[C@]1(NC(=O)[C@@H]1C[C@@H](Oc2cc(-c3csc(NC(C)C)n3)nc3c(Cl)c(OCCN4CCOCC4)ccc23)CN1C(=O)[C@@H](NC(=O)O[C@@H]1C[C@@H]2C[C@@H]2C1)C(C)(C)C)C(=O)O [VEDROPREVIR],Cmax,[11],3940 nM
same,half-life,[12],1.32 h
same,bioavailability,[1],142%
same,half-life,[13],> 6.58 h
same,Activity,Hepatitis C virus [14],3.6 log10IU/ml
same,IC50,[15],34000 nM
same,inhibition (INH),[15],Dose-dependent effect
same,AUC,Rattus norvegicus,1.41 µM·h
same,Selectivity ratio,[16],> 50000
same,IC50,[17],1400 nM
same,clearance,[18],4.83 mL/min/kg
same,fraction unbound,[19],0.026
same,half-life,[20],3.9 h
same,AUC,Canis familiaris,21.8 µM·h
same,AUC,Cynomolgus monkey,13.1 µM·h
same,Selectivity ratio,[21],> 50000
same,fraction unbound,[22],0.011
same,fraction unbound,[23],0.026
same,clearance,[24],73.3 mL/min/kg
same,solubility thermodynamic,[2],38 µM
same,Selectivity ratio,[25],> 50000
same,dose excreted,[26],45%
same,Activity,Hepatitis C virus [27],3.2 log10IU/ml
same,fraction unbound,[28],0.016
same,IC50,Hepatitis C virus [3],3.2 nM
same,Cmax,[29],576 nM
same,half-life,[30],> 6.58 h
same,Selectivity ratio,[31],> 50000
same,bioavailability,[32],62%
same,Vd,[33],2.3 L/kg
same,Activity,Hepatitis C virus [34],0.88 log10IU/ml
same,half-life,[35],> 6.58 h
same,EC50,Hepatitis C virus [4],2 nM
same,Papp A→B,[5],0.8 ×10⁻⁶ cm/s
same,solubility thermodynamic,[6],790 µM
same,Cmax,[36],3470 nM
same,inhibition (INH),[37],Not Active
same,Vd,[7],1.15 L/kg
same,half-life,[8],4.2 h
same,inhibition (INH),[38],Not Active
same,half-life,[39],0.62 h
same,bioavailability,[40],49%
same,Vd,[41],0.76 L/kg
same,half-life,[42],12 h
same,clearance,[9],4.33 mL/min/kg
same,IC50,[43],14900 nM
same,inhibition (INH),[43],Dose-dependent effect
same,concentration at 24 h,[44],400 nM
same,IC50,[45],12000 nM
same,inhibition (INH),[45],Dose-dependent effect
same,Papp B→A,[10],8.2 ×10⁻⁶ cm/s
